Test results reported in ChEMBL document CHEMBL5661979, “Pharmacological inhibition of BMK1 suppresses tumor growth through promyelocytic leukemia protein” (Cancer Cell, 2010).

Legend:
[1] = target: Serine/threonine-protein kinase PLK1 (Homo sapiens, UniProt P53350); assay: Inhibition of PLK1 in human HeLa cells lysate at 2 uM pre incubated for 15 mins followed by ADP acyl phosphate probe addition and measured after 10 mins by LC-MS/MS analysis relative to control; type: subcellular; details: time 25.0 min
[2] = target: Phosphatidylinositol 4-kinase alpha (Homo sapiens, UniProt P42356); assay: Inhibition of PIK4CA in human HeLa cells lysate at 50 uM pre incubated for 15 mins followed by ATP acyl phosphate probe addition and measured after 10 mins by LC-MS/MS analysis relative to control; type: subcellular; details: time 25.0 min
[3] = target: Tyrosine-protein kinase JAK1 (Homo sapiens, UniProt P23458); assay: Inhibition of JAK1 domain 2 in human HeLa cells lysate at 2 uM pre incubated for 15 mins followed by ATP acyl phosphate probe addition and measured after 10 mins by LC-MS/MS analysis relative to control; type: subcellular; details: time 25.0 min
[4] = target: Calcium/calmodulin-dependent protein kinase type 1D (Homo sapiens, UniProt Q8IU85); assay: Inhibition of CAMK1d in human HeLa cells lysate at 2 uM pre incubated for 15 mins followed by ATP acyl phosphate probe addition and measured after 10 mins by LC-MS/MS analysis relative to control; type: subcellular; details: time 25.0 min
Method in brief: (§1)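 KiNativ-type profiling in HeLa lysate (5 mg/mL total protein). Lysate preincubated 15 min with inhibitor at 50, 10, 2, 0.8 or 0 μM, then ATP or ADP acylphosphate probe added (5 μM final) for 10 min. Reaction stopped with urea and analysed by targeted MS, using up to four fragment ions per kinase peptide-probe conjugate. % inhibition calculated against untreated lysate. Duplicate reactions.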

[5] = target: Serine/threonine-protein kinase 4 (Homo sapiens, UniProt Q13043); assay: Inhibition of MST1 in human HeLa cells lysate pre incubated for 15 mins followed by ATP acyl phosphate probe addition and measured after 10 mins by LC-MS/MS analysis; type: subcellular
[6] = target: T1, Interleukin-1 receptor-associated kinase 4 (Homo sapiens) (UniProt Q9NWZ3); assay: Inhibition of IRAK4 in human HeLa cells lysate at 2 uM pre incubated for 15 mins followed by ATP acyl phosphate probe addition and measured after 10 mins by LC-MS/MS analysis relative to control; type: subcellular; details: time 25.0 min
T1 sequence (whole entry): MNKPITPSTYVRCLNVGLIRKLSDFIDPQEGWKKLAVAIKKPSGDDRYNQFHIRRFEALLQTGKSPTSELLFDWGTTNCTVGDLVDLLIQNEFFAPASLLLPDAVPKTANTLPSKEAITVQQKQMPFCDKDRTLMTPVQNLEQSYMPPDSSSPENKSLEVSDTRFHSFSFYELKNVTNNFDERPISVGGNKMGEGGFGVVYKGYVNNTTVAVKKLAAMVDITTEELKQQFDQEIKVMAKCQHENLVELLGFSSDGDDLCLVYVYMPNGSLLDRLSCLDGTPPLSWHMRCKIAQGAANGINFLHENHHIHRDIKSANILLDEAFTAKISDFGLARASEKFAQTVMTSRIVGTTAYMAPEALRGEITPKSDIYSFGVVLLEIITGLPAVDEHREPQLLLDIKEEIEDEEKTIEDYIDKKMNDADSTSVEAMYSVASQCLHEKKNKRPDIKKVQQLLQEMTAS

[7] = target: Focal adhesion kinase 1 (Homo sapiens, UniProt Q05397); assay: Inhibition of FAK in human HeLa cells lysate pre incubated for 15 mins followed by ADP acyl phosphate probe addition and measured after 10 mins by LC-MS/MS analysis; type: subcellular
[8] = target: Phosphatidylinositol 4-kinase beta (Homo sapiens, UniProt Q9UBF8); assay: Inhibition of PIK4CB in human HeLa cells lysate at 10 uM pre incubated for 15 mins followed by ADP acyl phosphate probe addition and measured after 10 mins by LC-MS/MS analysis relative to control; type: subcellular; details: time 25.0 min
[9] = target: Ribosomal protein S6 kinase alpha-1 (Homo sapiens, UniProt Q15418); assay: Inhibition of RSK1 domain 1 in human HeLa cells lysate pre incubated for 15 mins followed by ADP acyl phosphate probe addition and measured after 10 mins by LC-MS/MS analysis; type: subcellular
[10] = target: T2, Non-receptor tyrosine-protein kinase TNK1 (Homo sapiens) (UniProt Q13470); assay: Inhibition of TNK1 in human HeLa cells lysate at 10 uM pre incubated for 15 mins followed by ADP acyl phosphate probe addition and measured after 10 mins by LC-MS/MS analysis relative to control; type: subcellular; details: time 25.0 min
T2 sequence (whole entry): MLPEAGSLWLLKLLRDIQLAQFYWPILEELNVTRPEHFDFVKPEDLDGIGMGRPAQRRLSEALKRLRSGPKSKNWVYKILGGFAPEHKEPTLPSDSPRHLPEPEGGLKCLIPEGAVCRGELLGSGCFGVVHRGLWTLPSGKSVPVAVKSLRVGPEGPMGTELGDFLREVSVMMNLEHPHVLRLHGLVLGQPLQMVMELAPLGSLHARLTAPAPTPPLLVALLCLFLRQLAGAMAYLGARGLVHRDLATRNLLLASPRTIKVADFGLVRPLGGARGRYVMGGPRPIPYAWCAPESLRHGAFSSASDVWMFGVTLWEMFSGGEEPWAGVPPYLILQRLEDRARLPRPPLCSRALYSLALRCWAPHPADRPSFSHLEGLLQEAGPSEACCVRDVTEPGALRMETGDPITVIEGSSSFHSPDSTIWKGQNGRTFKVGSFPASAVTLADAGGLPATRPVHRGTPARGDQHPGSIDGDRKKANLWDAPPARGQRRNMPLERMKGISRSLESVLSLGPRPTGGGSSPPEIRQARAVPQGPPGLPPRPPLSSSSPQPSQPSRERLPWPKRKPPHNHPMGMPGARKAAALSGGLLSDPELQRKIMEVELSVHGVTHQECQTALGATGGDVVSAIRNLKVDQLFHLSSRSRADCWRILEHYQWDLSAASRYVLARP

[11] = target: Serine/threonine-protein kinase N2 (Homo sapiens, UniProt Q16513); assay: Inhibition of PKN2 in human HeLa cells lysate pre incubated for 15 mins followed by ATP acyl phosphate probe addition and measured after 10 mins by LC-MS/MS analysis; type: subcellular
[12] = target: Serine-protein kinase ATM (Homo sapiens, UniProt Q13315); assay: Inhibition of ATM in human HeLa cells lysate pre incubated for 15 mins followed by ADP acyl phosphate probe addition and measured after 10 mins by LC-MS/MS analysis; type: subcellular; method in brief: as §1
[13] = Inhibition of MSK1/2 in human HeLa cells lysate at 2 uM pre incubated for 15 mins followed by ADP acyl phosphate probe addition and measured after 10 mins by LC-MS/MS analysis relative to control; details: 25 min, condition cancer

Ribosomal protein S6 kinase alpha-1, sequence (Q15418 whole entry, the tested form may be a part): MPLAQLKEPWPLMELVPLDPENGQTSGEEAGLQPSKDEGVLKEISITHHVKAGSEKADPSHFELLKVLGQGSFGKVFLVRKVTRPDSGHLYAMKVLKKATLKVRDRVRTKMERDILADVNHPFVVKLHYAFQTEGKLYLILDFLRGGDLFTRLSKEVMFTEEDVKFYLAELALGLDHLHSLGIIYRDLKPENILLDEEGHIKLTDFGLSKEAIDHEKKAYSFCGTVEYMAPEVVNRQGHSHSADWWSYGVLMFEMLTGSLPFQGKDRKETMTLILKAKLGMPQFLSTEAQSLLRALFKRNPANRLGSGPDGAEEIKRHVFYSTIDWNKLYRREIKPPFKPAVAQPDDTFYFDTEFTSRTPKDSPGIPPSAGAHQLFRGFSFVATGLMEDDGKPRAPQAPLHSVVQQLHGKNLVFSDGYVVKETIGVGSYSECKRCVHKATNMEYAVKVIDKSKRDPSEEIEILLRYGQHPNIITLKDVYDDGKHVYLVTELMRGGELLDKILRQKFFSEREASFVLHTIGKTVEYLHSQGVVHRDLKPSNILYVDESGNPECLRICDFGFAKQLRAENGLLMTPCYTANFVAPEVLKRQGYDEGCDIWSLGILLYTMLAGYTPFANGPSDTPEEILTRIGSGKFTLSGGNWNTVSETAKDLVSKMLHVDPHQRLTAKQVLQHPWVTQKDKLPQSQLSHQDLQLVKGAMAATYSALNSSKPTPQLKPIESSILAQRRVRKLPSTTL
Serine-protein kinase ATM, sequence (Q13315 whole entry): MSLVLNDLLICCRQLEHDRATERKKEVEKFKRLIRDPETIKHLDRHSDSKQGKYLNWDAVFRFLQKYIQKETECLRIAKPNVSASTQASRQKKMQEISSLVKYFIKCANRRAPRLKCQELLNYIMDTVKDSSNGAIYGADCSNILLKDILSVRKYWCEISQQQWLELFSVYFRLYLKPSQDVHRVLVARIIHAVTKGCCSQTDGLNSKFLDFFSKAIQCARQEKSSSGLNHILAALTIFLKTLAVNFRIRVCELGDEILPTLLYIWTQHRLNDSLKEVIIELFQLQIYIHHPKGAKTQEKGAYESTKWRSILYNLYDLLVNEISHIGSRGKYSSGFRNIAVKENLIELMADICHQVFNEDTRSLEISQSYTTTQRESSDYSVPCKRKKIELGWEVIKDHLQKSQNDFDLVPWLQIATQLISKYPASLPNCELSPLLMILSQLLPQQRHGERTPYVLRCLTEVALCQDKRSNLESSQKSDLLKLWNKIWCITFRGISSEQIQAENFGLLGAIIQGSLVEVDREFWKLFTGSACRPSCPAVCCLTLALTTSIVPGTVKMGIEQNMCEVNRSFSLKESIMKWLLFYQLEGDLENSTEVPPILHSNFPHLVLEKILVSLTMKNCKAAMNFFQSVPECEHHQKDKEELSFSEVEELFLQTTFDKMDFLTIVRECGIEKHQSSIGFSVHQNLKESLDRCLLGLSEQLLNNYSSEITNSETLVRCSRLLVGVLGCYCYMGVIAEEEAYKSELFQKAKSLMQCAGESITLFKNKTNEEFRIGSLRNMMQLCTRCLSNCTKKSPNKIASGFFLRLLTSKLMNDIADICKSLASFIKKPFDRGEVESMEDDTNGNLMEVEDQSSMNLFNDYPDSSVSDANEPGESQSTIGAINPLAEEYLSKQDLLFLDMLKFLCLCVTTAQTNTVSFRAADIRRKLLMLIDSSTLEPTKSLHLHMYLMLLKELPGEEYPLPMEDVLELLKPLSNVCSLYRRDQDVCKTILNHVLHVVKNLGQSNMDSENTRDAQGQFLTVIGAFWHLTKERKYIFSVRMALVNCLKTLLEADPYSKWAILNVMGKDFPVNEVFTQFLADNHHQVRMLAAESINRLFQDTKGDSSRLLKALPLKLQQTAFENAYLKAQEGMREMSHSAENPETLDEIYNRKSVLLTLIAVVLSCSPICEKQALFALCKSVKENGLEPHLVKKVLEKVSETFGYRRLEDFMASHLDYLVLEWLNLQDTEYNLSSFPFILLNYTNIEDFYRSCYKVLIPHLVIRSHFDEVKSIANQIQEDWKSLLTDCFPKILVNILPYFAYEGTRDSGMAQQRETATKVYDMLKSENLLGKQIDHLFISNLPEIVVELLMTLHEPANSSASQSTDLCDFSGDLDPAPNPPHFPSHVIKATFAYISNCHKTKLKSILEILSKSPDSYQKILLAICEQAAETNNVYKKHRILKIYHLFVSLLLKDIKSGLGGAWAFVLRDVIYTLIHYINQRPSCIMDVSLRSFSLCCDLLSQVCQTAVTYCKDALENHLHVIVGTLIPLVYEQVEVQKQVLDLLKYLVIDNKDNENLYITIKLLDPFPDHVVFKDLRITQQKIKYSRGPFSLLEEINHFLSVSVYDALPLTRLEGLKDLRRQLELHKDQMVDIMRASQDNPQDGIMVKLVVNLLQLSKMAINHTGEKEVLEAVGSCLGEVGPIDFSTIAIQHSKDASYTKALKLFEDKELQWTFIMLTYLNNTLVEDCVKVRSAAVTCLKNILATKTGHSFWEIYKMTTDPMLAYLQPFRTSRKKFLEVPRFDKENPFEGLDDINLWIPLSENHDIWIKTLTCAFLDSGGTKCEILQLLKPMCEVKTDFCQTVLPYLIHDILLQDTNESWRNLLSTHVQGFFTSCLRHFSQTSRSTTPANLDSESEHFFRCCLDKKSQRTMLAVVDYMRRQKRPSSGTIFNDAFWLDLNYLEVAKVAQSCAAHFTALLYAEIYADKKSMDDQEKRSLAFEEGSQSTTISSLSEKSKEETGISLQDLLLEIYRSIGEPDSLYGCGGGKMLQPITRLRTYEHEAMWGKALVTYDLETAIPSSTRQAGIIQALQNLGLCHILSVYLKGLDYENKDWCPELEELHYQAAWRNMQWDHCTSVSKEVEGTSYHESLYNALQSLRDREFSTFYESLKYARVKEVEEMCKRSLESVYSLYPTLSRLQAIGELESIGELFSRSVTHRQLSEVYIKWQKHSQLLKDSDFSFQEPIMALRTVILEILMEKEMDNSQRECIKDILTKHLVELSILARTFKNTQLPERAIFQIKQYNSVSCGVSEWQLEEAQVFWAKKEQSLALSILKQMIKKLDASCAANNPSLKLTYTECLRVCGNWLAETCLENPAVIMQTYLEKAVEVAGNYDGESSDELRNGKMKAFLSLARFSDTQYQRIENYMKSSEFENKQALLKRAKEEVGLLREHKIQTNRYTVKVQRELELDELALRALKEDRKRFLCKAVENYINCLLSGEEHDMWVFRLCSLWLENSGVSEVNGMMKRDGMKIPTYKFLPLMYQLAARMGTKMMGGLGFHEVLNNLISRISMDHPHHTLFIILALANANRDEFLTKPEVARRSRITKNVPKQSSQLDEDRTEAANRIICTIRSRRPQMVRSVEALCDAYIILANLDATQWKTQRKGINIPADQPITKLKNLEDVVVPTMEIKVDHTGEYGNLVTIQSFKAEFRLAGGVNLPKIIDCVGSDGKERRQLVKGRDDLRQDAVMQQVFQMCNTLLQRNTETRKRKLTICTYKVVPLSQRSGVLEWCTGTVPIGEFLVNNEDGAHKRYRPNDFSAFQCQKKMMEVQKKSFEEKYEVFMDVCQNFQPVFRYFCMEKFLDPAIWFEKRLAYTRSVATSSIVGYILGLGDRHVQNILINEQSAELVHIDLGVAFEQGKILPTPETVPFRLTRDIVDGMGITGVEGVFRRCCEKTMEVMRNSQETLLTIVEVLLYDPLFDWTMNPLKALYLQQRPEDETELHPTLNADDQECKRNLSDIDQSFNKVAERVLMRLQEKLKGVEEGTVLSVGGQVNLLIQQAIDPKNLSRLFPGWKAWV
Serine/threonine-protein kinase 4, sequence (Q13043 whole entry): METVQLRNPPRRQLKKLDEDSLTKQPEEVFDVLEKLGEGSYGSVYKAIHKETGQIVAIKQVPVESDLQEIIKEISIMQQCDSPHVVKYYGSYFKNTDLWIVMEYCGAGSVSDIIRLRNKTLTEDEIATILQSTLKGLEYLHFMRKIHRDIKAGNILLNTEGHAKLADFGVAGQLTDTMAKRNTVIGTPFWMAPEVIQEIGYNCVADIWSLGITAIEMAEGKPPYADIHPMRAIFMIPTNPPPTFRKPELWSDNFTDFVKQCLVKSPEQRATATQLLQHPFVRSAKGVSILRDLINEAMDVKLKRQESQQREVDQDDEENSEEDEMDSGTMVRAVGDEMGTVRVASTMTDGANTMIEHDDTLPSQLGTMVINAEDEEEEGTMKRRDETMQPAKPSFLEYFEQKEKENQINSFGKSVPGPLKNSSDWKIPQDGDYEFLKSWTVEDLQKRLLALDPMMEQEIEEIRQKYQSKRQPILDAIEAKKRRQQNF
Calcium/calmodulin-dependent protein kinase type 1D, sequence (Q8IU85 whole entry, looked up, the tested form may be a part): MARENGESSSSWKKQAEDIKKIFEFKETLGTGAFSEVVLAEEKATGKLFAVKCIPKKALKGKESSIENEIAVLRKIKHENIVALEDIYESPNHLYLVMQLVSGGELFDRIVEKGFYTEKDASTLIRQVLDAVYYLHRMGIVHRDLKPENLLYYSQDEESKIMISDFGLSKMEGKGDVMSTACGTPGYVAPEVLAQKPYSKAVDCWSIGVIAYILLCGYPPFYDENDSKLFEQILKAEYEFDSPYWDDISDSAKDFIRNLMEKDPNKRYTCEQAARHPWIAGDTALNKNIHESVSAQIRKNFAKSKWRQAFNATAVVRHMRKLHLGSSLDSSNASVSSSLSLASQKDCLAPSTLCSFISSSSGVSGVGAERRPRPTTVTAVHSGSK

With `CCOc1cc(N2CCC(O)CC2)ccc1Nc1ncc2c(n1)N(C)c1ccccc1C(=O)N2C` as the compound, how does the inhibition [1] read?
Its inhibition is 0%.

What about the inhibition [2] of the same compound?
Its inhibition is 58%.

What about the inhibition [3] of the same compound?
The inhibition was 9.7%.

What about the inhibition [4] of the same compound?
The inhibition was 4.4%.

What about the IC50 [5] of the same compound?
Its IC50 is > 50 µM.

What about the inhibition [6] of the same compound?
The inhibition was 6.7%.

And the IC50 [7]?
The IC50 was 39 µM.

And the inhibition [8]?
Its inhibition is 1.1%.

What about the IC50 [9] of the same compound?
The IC50 was > 50 µM.

And the inhibition [10]?
The inhibition was 46%.

And the IC50 [11]?
The IC50 was > 50 µM.

And the IC50 [12]?
The IC50 was > 50 µM.

What about the inhibition at 2 µM [13] of the same compound?
The inhibition at 2 µM was 23.1%.
